Screens from PubChem BioAssay.
STEP inh: STEP (human) phosphatase inhibition | 0.25% of 360,000 active | recombinant STEP, OMFP fluorogenic substrate, fluorescence | inhibition, % at 20 µM | AID 588621;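 active = inhibition at 20 µM, scaled per plate between control wells, above about 37%, limit read from the data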;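 also: 0% = DMSO with enzyme and substrate and 100% = substrate only without enzyme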
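medium = Bis-Tris buffer pH 6.0, 2.5 mM DTT, 0.005% Tween 20 | test system = STEP (striatal-enriched tyrosine phosphatase) enzyme, cell-free | measure = normalized % inhibition | compound dosing = 20 µM, 1% DMSO | also added = 25 µM OMFP | schedule = reaction 20 min, ambient temperature | measured by = fluorescence read at 480 nm ex / 540 nm em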
DNMT1 block: DNMT1 (human) enzyme inhibition | DNMT1 molecular beacon, Hinp1I cleavage, fluorescence | P26358 | AID 588458 | 0.83% of 360,000 active | inhibition (reported as % activation of signal), % at 10 µM; in the data active = inhibition above about 50%
GRK2 aptamer HTS: inhibitors of human GRK2 displacing RNA aptamer. inhibition of aptamer binding, % at 10 µM. P25098. AID 488847. 0.59% of 330,000 active. bead flow cytometry, FAM-aptamer displacement from GRK2;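 active = inhibition of aptamer binding above 40%, roughly 3 SD of noise, on plates passing a quality check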;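 also: median bead fluorescence of bound FAM aptamer so fluorescent compounds give negative values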
SUMO1-SIM PPI: SUMO1-SIM interaction modulation. 0.33% of 360,000 active. inhibition, % at 20 µM. P63165. SUMO1 binding to a labelled peptide, TR-FRET, 1 h; in the data active = inhibition above about 37%
Target sequence (P63165 whole entry, looked up): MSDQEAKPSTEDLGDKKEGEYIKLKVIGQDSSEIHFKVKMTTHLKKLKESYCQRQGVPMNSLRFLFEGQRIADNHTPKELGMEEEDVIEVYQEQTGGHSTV
LMPTP block: LMPTP (human) inhibition; inhibition, % at 20 µM; AID 651560; recombinant LMPTP-A, OMFP fluorogenic substrate, fluorescence intensity; P24666; 0.22% of 360,000 active;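 active = compounds that cut the enzyme signal by at least half of the control window in the single-dose screen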;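 also: plate controls were DMSO wells with enzyme plus substrate for no effect and substrate without enzyme for full effect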
Target sequence (P24666 whole entry, looked up): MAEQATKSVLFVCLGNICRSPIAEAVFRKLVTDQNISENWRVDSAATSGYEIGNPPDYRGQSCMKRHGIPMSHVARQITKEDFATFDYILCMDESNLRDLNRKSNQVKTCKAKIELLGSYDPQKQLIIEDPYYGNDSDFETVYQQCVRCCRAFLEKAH
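Test system: LMPTP-A phosphatase enzyme. Amount: LMPTP-A at 0.625 nM final in the reaction. Reagent: OMFP substrate, 400 µM final. Times: 50 min at room temperature. Signal: endpoint fluorescence intensity from OMFP dephosphorylation. Read-out basis: % inhibition. Benchmarks: no-enzyme and uninhibited controls.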
Scp1 inh: blocks human Scp-1 phosphatase activity; Q9GZU7; Recombinant Scp1, phosphopeptide, malachite green phosphate absorbance; inhibition, % at 20 µM; 0.88% of 340,000 active; AID 493091;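 active = inhibition above about 50% at 20 µM, limit read from the data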;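 also: plate controls were DMSO wells with enzyme for no effect and wells lacking enzyme for full effect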
Target sequence (Q9GZU7 76-261 limits assumed): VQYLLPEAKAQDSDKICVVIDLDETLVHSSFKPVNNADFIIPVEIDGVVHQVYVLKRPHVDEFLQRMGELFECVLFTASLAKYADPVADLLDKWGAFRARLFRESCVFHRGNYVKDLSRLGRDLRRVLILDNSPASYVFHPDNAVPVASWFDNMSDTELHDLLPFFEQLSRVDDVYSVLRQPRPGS
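Incubation: 45 min enzyme reaction at room temperature / System: truncated SCP-1 phosphatase (76-261aa) / Reagent: Phospho 17-mer peptide substrate / Buffer or medium: Acidic Tris acetate buffer with magnesium and detergent / Signal: absorbance at 630 nm / Doses: one concentration, 20 µM, with 1.0% DMSO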
Scp-1 conf: confirmation of human Scp-1 phosphatase inhibitors; shares compounds with Scp1 inh; recombinant SCP-1 catalytic domain, phosphate release, malachite green absorbance; inhibition, % at 20 µM; 61% of 2,500 active; AID 540281;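 also: plate controls were DMSO with enzyme for no effect and buffer wells lacking enzyme for full effect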
MG interference: colorimetric interference in Scp-1 counter-screen; shares compounds with Scp1 inh; Colorimetric interference counterscreen, malachite green absorbance 630 nm; apparent inhibition (interference), % at 20 µM; 2,500 tested, under 10 active; AID 540313;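 also: compounds added after enzyme reaction finished so only phosphate colour detection is probed; plate controls were DMSO wells with completed Scp-1 reaction for no effect and substrate wells lacking enzyme for full effect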
Scp-1 Tm shift: binds human Scp-1, shifting its melting temperature; shares compounds with Scp1 inh; Recombinant SCP1, Sypro Orange thermal shift Tm; thermal shift relative to vanadate control, % at 40 µM; 25% of 1,500 active;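 active = substances whose mean melting-temperature shift, as a percentage of the reference inhibitor's shift, reaches about 5.3%, limit read from the data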;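 also: 0% = Tm of DMSO wells and 100% = Tm with sodium orthovanadate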
Beacon interf DR: beacon fluorescence artifact, dose response counter-screen; shares compounds with DNMT1 block; molecular beacon fluorescence, spectral interference counter-screen; IC50, µM; 200 tested, under 10 active; AID 602382; call rule not given here
DNMT1 inh conf: confirmation of human DNMT1 inhibitors | shares compounds with DNMT1 block | DNMT1 molecular beacon HinP1I cleavage, fluorescence | inhibition, % at 10 µM | 8% of 2,300 active | AID 602385;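 active = average inhibition of at least 30% in the single-concentration confirmation test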
DNMT1 interf: shows spectral interference in the DNMT1 beacon assay; shares compounds with DNMT1 block; DNMT1 molecular beacon spectral interference counterscreen, fluorescence 485/520; activation (fluorescence interference), % at 10 µM; 1% of 2,300 active;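 active = activation of at least 30% at 10 µM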;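 also: DNMT1 catalytic domain with a HinP1I cleavage step and a FAM/dabcyl DNA beacon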
Active calls of the source: *; x = no result given. Compounds with a hit are over-represented: about 2.1% of the library has one in this group of screens.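 The calls were made as follows, unless noted: active = inhibition of at least 30% at 20 µM; inactive = the rest.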

SMILES | STEP inh | DNMT1 block | GRK2 aptamer HTS | SUMO1-SIM PPI | LMPTP block | Scp1 inh | Scp-1 conf | MG interference | Scp-1 Tm shift | DNMT1 inh conf | DNMT1 interf | others
Cn1cnnc1SCC(=O)Nc1ccc(Oc2ccccc2)cc1 | -1 | 1 | 0 | -4 | -1 | -2 | x | x | x | x | x
O=CC(O)C1OC(=O)C(O)C1O (stereo not drawn) | 10 | 90* | x | 11 | 6 | 64* | 43* | -9 | -15 | 44* | 4 | Beacon interf DR=>99
CCOC(=O)CSc1[nH]c(=O)cc(C)c1C#N | -2 | 1 | 2 | -2 | -1 | 50* | -27 | -22 | x | x | x
O=C1C=CC(=Nc2cccc3c2C(=O)c2ccccc2-3)O1 | 1 | 42 | x | -15 | 13 | 61* | -20 | -22 | x | x | x
O=C(COC(=O)c1ccc(F)c(S(=O)(=O)N2CCOCC2)c1)NCCc1ccc(F)cc1 | -2 | 3 | 0 | -7 | 1 | -10 | x | x | x | x | x
CCOC(=O)C1(C)CCCN(C(=O)CCc2ccccc2)C1 (stereo not drawn) | 0 | 4 | x | -7 | 0 | x | x | x | x | x | x
O=C(COC(=O)CCc1ccccc1)Nc1ncc(Cl)cc1Cl | -1 | 2 | 0 | 2 | 1 | 5 | x | x | x | x | x
CC1Oc2ccc(C#N)cc2N(Cc2ccc(F)cc2)C1=O (stereo not drawn) | 4 | 6 | x | 7 | -1 | x | x | x | x | x | x
Clc1ccc(Sc2oc(/C=N/n3cnnc3)cc2Br)cc1 | 0 | 2 | 0 | -12 | 0 | 98* | -15 | -15 | x | x | x
COc1ccc(N2Cc3cccc(C(=O)N4CCN(C(=O)c5ccco5)CC4)c3C2=O)cc1 | 3 | 80* | 34 | 9 | 10 | 92* | 60* | -18 | 3 | 29 | -2 | Beacon interf DR=>99
O=C(COc1ccc(Cl)cc1Cl)NC(=S)Nc1ccccc1C(=O)O | x | x | 15 | x | x | x | x | x | x | x | x
O=C(O)[C@H]1Cc2ccccc2CN1S(=O)(=O)c1ccc(F)cc1 | 4 | -1 | 0 | -2 | -1 | -5 | x | x | x | x | x
c1ccc(Cn2c(SCc3nc4ccccc4s3)nnc2-c2ccco2)cc1 | 11 | 104* | 4 | 37 | 37 | 26 | x | x | x | 1 | 6
Cc1ccc(S(=O)(=O)N2C[C@H]3[C@H]4C(=O)N(c5ccccc5)C(=O)[C@H]4C[C@H](OC(=O)NCc4ccccc4)[C@@]3(O)C2)cc1 | -4 | -9 | x | 1 | 1 | x | x | x | x | x | x
CC(=O)c1cccc(NC(=O)CCc2nnc3ccc(NCc4ccco4)nn23)c1 | 5 | 8 | 7 | 18 | 7 | 59* | 43* | -15 | 2 | x | x
Cc1ccc(NC(=O)CSc2ccccc2NC(=O)c2ccccc2Cl)cc1Cl | -3 | 21 | 0 | 7 | 3 | 90* | 63* | -15 | 5 | x | x
O=C1c2[nH]c3ccccc3c2CC1N1C(=O)c2ccccc2C1=O (stereo not drawn) | -3 | 1 | x | -2 | 0 | x | x | x | x | x | x
COc1ccc(NC(=O)N2CCc3ccccc3C2)c(OC)c1 | -1 | 0 | 0 | -1 | -1 | -2 | x | x | x | x | x
CCOC(=O)Cc1csc(SCC(=O)NC2CCS(=O)(=O)C2)n1 (stereo not drawn) | -8 | 4 | 0 | -31 | -9 | -6 | x | x | x | x | x
O=C(CSc1cccc[n+]1[O-])Nc1cc2c(cc1Cl)C(=O)c1ccccc1C2=O | 49* | 92* | 3 | 41* | 50* | 85* | 11 | -20 | x | 2 | -10
COc1ccc(NC(=O)c2c3c(nc4ccccc24)CCC3)cc1S(=O)(=O)N1CCOCC1 | 8 | 86* | 13 | 9 | 2 | 81* | 59* | -14 | 11* | 8 | 3
CC1=C(C(N)=O)C(c2cccnc2)n2nc(SCc3ccccc3Cl)nc2N1 (stereo not drawn) | 0 | -3 | 1 | 2 | 0 | -4 | x | x | x | x | x
N#Cc1ccccc1CN1C(=O)S/C(=C/c2cccn2-c2ccc(C(=O)O)cc2)C1=O | 12 | 106* | 26 | -13 | 14 | 92* | 63* | -21 | -3 | 4 | 1
Cc1cc2cc(CNS(=O)(=O)c3ccc4ccccc4c3)ccc2n1C | 2 | 54* | 4 | -17 | 9 | -4 | x | x | x | 4 | 1
N#CC1=C(SCC(=O)Nc2ccc(C(=O)O)cc2)NC(=O)CC1c1ccco1 (stereo not drawn) | 22 | 28 | 9 | 27 | 0 | 52* | 46* | -14 | 5 | x | x
SMILES | STEP inh | DNMT1 block | GRK2 aptamer HTS | SUMO1-SIM PPI | LMPTP block | Scp1 inh | Scp-1 conf | MG interference | Scp-1 Tm shift | DNMT1 inh conf | DNMT1 interf | others
COC(=O)c1ccc(CNC(=O)Cn2cnc(C(=O)Nc3ccc(C)c(C)c3)n2)cc1 | -5 | 22 | 2 | -3 | -1 | 1 | x | x | x | x | x
O=C(Nc1ccc(S(=O)(=O)Nc2nccs2)cc1)c1nn(-c2ccc(F)cc2)ccc1=O | 7 | 59* | 0 | 5 | 56* | 93* | 59* | -22 | 4 | 10 | -4
Cc1ccc(CN2C(=O)N/C(=C/c3ccc(-c4ccc(C(=O)O)cc4)o3)C2=O)cc1 | 7 | 42 | 0 | 39* | 4 | 59* | 48* | -11 | 4 | x | x
Cc1cnn(-c2cc(N/N=C/c3ccccc3F)ncn2)c1 | 0 | 56* | 0 | -2 | -1 | 1 | x | x | x | 3 | -3
CCOc1ccc(-c2cc(C(=O)OC)nc3c2c(=O)n(C)c(=O)n3C)cc1 | -2 | -4 | 3 | -24 | 2 | -10 | x | x | x | x | x
O=C(CN1C(=O)NC2(CCCCCC2)C1=O)Nc1ccc(Cl)cc1Cl | 2 | -2 | 0 | -2 | 0 | -2 | x | x | x | x | x
CC(C)(C)Cc1nnc(NC(=O)Cc2cccs2)s1 | 8 | 56* | 0 | 3 | 21 | 58* | 63* | -21 | 7.2* | 9 | 1
CCCC1Nc2ccc(C(=O)O)cc2C2C=CCC12 (stereo not drawn) | 4 | 32 | 2 | 26 | 1 | 6 | x | x | x | x | x
